According to ChEMBL document CHEMBL4308840, “Identification of the First Synthetic Allosteric Modulator of the CB2 Receptors and Evidence of Its Efficacy for Neuropathic Pain Relief” (2018):
Activity calls are given as the source filed them.

Assays:
[1] = target: Cannabinoid receptor 1 (Homo sapiens) (UniProt P21554); test: Displacement of [3H]CP55940 from human CB1R expressed in CHO cell membranes at 100 nM after 60 mins by liquid scintillation spectrometric method
Summary of the method: (§1)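 Membranes (50 µg protein) from CHO cells stably expressing human CB1R or CB2R, incubated with 0.7 nM [3H]CP55940 in 50 mM Tris binding buffer with 0.1% BSA, pH 7.4, at 37 °C for 60 min. Vehicle 0.1% DMSO. Ended with ice-cold buffer and vacuum filtration through GF/B filters, then liquid scintillation counting. Specific binding is total minus binding with 1 µM unlabelled CP55940. Six independent experiments, each in duplicate.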

[2] = target: Cannabinoid receptor 2 (Homo sapiens) (UniProt P34972); test: Positive allosteric modulation of human CB2R expressed in CHO cell membranes assessed as increase in [3H]CP55940 binding after 60 mins by liquid scintillation spectrometric method; summary of the method: as §1
[3] = target: Cannabinoid receptor 1 (Homo sapiens) (UniProt P21554); test: Positive allosteric modulation of human CB1R expressed in CHO cell membranes assessed as increase in [3H]CP55940 binding at 100 nM after 60 mins by liquid scintillation spectrometric method; summary of the method: as §1
[4] = target: Cannabinoid receptor 1 (Homo sapiens) (UniProt P21554); test: Positive allosteric modulation of human CB1R expressed in CHO cell membranes assessed as increase in [3H]CP55940 binding up to 1 uM after 60 mins by liquid scintillation spectrometric method relative to control
[5] = target: Cannabinoid receptor 1 (Homo sapiens) (UniProt P21554); test: Positive allosteric modulation of human CB1R expressed in CHO cell membranes assessed as increase in [3H]CP55940 binding at 10 uM after 60 mins by liquid scintillation spectrometric method
[6] = target: Cannabinoid receptor 1 (Homo sapiens) (UniProt P21554); test: Allosteric modulation of human CB1R expressed in CHO cell membranes assessed as effect on CP55940-stimulated [35S]GTPgammaS binding at 100 nM after 90 mins by liquid scintillation counting method; format: functional
Summary of the method: (§2)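 Membranes (1 mg/ml) from CHO cells stably expressing human CB1R or CB2R. Incubated with 0.1 nM [35S]GTPγS and 30 µM GDP in 50 mM Tris, 10 mM MgCl2, 100 mM NaCl, 0.2 mM EDTA, 1 mM DTT, pH 7.4, 0.1% DMSO, 30 °C for 90 min. Filtered on GF/B; scintillation counting. Duplicates; six experiments for CB1R, twelve for CB2R with CP55940.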

[7] = target: Cannabinoid receptor 2 (Homo sapiens) (UniProt P34972); test: Positive allosteric modulation of human CB2R expressed in CHO cell membranes assessed as increase in CP55940-stimulated [35S]GTPgammaS binding at 100 nM after 90 mins by liquid scintillation counting method; format: functional; summary of the method: as §2
[8] = target: Cannabinoid receptor 2 (Homo sapiens) (UniProt P34972); test: Inhibition of [35S]GTPgammaS binding to human CB2R expressed in CHO cell membranes at 100 nM after 90 mins by liquid scintillation counting method; format: functional; summary of the method: as §2
[9] = target: Cannabinoid receptor 2 (Homo sapiens) (UniProt P34972); test: Stimulation of [35S]GTPgammaS binding to human CB2R expressed in CHO cell membranes at 100 nM after 90 mins by liquid scintillation counting method; format: functional; summary of the method: as §2
[10] = target: Cannabinoid receptor 2 (Homo sapiens) (UniProt P34972); test: Positive allosteric modulation of human CB2R expressed in CHO cell membranes assessed as increase in 2-AG-stimulated [35S]GTPgammaS binding at 100 nM after 90 mins by liquid scintillation counting method; format: functional; summary of the method: as §2
[11] = target: Cannabinoid receptor 2 (Homo sapiens) (UniProt P34972); test: Positive allosteric modulation of human CB2R expressed in CHO cell membranes assessed as increase in AEA-stimulated [35S]GTPgammaS binding at 100 nM after 90 mins by liquid scintillation counting method; format: functional; summary of the method: as §2
[12] = target: Cannabinoid receptor 2 (Homo sapiens) (UniProt P34972); test: Positive allosteric modulation of human CB2R expressed in CHO cell membranes assessed as decrease in [3H]CP55940 dissociation at 100 nM up to 2 hrs by liquid scintillation spectrometric method
Summary of the method: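 Human CB2R CHO membranes (50 µg protein) were used for [3H]CP55940 dissociation in Tris buffer with 0.1% BSA, pH 7.4, with or without 100 nM test compound. Dissociation followed 0.5–120 min at 25 °C; filtration and scintillation counting. Nonspecific binding taken with 1 µM unlabelled ligand. Four experiments in duplicate.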

[13] = target: T1, Monoglyceride lipase (Homo sapiens) (UniProt Q99685); test: Inhibition of recombinant human MAGL at <10 uM using 4-NPA as substrate after 30 mins by colorimetric method
T1 sequence (whole entry): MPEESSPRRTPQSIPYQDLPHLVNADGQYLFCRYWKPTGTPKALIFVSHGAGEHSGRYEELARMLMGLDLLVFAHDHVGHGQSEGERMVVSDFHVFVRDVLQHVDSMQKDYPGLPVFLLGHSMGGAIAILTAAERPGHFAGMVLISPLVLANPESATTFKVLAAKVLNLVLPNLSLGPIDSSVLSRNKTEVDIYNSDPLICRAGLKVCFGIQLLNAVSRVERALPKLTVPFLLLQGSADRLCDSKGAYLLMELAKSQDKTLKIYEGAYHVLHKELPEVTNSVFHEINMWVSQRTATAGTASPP
Summary of the method: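 Human recombinant MAGL, 11 ng/well, with 100 µM (final) 4-nitrophenylacetate in 10 mM Tris pH 7.2, 1 mM EDTA, 0.1 mg/ml BSA, at room temperature for 30 min. 4-Nitrophenol release read at 405 nm. Controls were no-compound and no-enzyme reactions.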

Mus musculus [14] = test: Antinociceptive activity in CD-1 albino mouse model of oxaliplatin-induced neuropathic pain assessed as increase in licking latency at 5 to 10 mg/kg, po treated on day 15 post oxaliplatin treatment and measured at 30 to 60 mins post dose by cold plate test; format: functional, organism-based
Summary of the method: (§3)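 Male CD-1 mice (22–25 g) received oxaliplatin 2.4 mg kg-1 i.p. in 5% glucose on days 1-2, 5-9 and 12-14; controls got vehicle. On day 15, a single oral dose in 1% carboxymethylcellulose was given. Cold plate held at 4 °C; latency to first hind-paw licking recorded, 60 s cut-off, at 15, 30, 45, 60 and 75 min. n=16 mice over 2 sets; one-way ANOVA with Bonferroni.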

Mus musculus [15] = test: Antinociceptive activity in CD-1 albino mouse model of oxaliplatin-induced neuropathic pain assessed as licking latency time at 20 mg/kg, po treated on day 15 post oxaliplatin treatment and measured up to 15 mins post dose by cold plate test (reference value: 9.7 +/- 0.9 secs); format: functional; summary of the method: as §3
Mus musculus [16] = test: Antinociceptive activity in CD-1 albino mouse model of oxaliplatin-induced neuropathic pain assessed as licking latency time at 20 mg/kg, po treated on day 15 post oxaliplatin treatment and measured at 60 mins post dose by cold plate test (reference value: 9.7 +/- 0.9 secs); format: functional; summary of the method: as §3
Mus musculus [17] = test: Antinociceptive activity in CD-1 albino mouse model of oxaliplatin-induced neuropathic pain assessed as increase in licking latency at 1 to 10 mg/kg, po treated 15 mins after MAGL inhibitor trans-(1-(1-(1H-1,2,4-Triazole-1-carbonyl)piperidin-4-yl)-4-benzo[d][1,3]dioxol-5-yl)-3-(4-fluorophenyl)azetidin-2-one treatment on day 15 post oxaliplatin treatment and measured up to 75 mins post dose by cold plate test; format: functional
Summary of the method: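 Oxaliplatin model in male CD-1 mice: 2.4 mg kg-1 i.p. in 5% glucose on days 1-2, 5-9 and 12-14, tested day 15. MAGL inhibitor F 1 mg kg-1 p.o. was combined with oral test dosing, both in 1% carboxymethylcellulose. Cold plate latency at 4 °C, 60 s cut-off, read 15–75 min after dosing. 16 mice over 2 sets; ANOVA/Bonferroni; synergy by Chou-Talalay combination index.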

Mus musculus [18] = test: Antinociceptive activity in CD-1 albino mouse model of oxaliplatin-induced neuropathic pain assessed as increase in licking latency at 20 mg/kg, po treated 15 mins after CB1R antagonist SR141716A treatment on day 15 post oxaliplatin treatment and measured up to 75 mins post dose by cold plate test; format: functional, organism-based
Summary of the method: (§4)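 Male CD-1 mice on day 15 after oxaliplatin (2.4 mg kg-1 i.p., days 1-2, 5-9, 12-14) received the selective antagonist i.p., then the oral test dose. Cold plate at 4 °C with 60 s cut-off, licking latency read 15, 30, 45, 60 and 75 min post dose. 16 mice in 2 sets; ANOVA with Bonferroni.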

Mus musculus [19] = test: Antinociceptive activity in CD-1 albino mouse model of oxaliplatin-induced neuropathic pain assessed as increase in licking latency at 20 mg/kg, po treated 15 mins after CB2R antagonist SR144528 treatment on day 15 post oxaliplatin treatment and measured up to 75 mins post dose by cold plate test; format: functional, organism-based; summary of the method: as §4

Cannabinoid receptor 2 (Homo sapiens), sequence (P34972 whole entry): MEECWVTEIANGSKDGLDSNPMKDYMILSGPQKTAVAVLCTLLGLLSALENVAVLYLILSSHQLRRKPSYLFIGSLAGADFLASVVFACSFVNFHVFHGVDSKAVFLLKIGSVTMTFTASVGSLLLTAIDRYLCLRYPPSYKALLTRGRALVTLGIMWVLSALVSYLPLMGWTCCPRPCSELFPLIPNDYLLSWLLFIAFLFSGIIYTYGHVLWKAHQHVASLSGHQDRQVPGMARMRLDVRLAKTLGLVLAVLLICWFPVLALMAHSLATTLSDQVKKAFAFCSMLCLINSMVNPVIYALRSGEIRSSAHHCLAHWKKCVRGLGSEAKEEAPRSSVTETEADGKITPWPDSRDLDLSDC
Cannabinoid receptor 1 (Homo sapiens), sequence (P21554 whole entry): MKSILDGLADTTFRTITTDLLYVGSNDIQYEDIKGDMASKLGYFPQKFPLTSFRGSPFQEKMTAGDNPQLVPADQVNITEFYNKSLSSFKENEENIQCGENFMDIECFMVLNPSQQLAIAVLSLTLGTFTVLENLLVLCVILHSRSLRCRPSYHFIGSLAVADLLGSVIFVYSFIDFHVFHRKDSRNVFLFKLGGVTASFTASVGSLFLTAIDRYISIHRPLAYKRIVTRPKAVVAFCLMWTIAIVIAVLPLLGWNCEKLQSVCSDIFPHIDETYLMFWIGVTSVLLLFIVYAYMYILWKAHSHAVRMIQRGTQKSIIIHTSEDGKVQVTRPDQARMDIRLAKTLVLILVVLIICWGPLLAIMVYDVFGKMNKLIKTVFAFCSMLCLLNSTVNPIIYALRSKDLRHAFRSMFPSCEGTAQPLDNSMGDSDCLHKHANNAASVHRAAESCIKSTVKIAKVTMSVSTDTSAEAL

inhibition [1] | Activity [2] | Activity [3] | Structure (SMILES) | further results
Active | inactive |  | Cc1c(Br)c[nH]c(=O)c1NC(=O)C1CCCCCC1 | 
Active | inactive |  | Cc1ccn(Cc2ccc(F)cc2)c(=O)c1NC(=O)C1CCCCCC1 | 
 | Active | Active | O=C(Nc1c(O)c(Br)cn(Cc2ccc(F)cc2)c1=O)C1CCCCCC1 | 
 | inactive | Active | COc1ccc(-c2cc(NC(=O)C3CCCCCC3)c(=O)n(Cc3ccc(F)cc3)c2C)cc1 | 
Active | inactive |  | Cc1ccc(NC(=O)C2CCCCCC2)c(=O)n1Cc1ccc(F)cc1 | 
 | inactive | Active | Cc1c(Cl)cn(Cc2ccc(F)cc2)c(=O)c1NC(=O)C1CCCCCC1 | 
 | inactive | Active | COc1ccc(-c2cn(Cc3ccc(F)cc3)c(=O)c(NC(=O)C3CCCCCC3)c2C)cc1 | 
Active | inactive |  | Cc1c(Cl)cc(NC(=O)C2CCCCCC2)c(=O)n1Cc1ccc(F)cc1 | 
 | inactive | Active | Cc1c(-c2ccccc2)cn(Cc2ccc(F)cc2)c(=O)c1NC(=O)C1CCCCCC1 | 
 | inactive | Active | Cc1c(F)cc(NC(=O)C2CCCCCC2)c(=O)n1Cc1ccc(F)cc1 | 
 | inactive | Active | Cc1c(Br)cc(NC(=O)C2CCCCCC2)c(=O)n1Cc1ccc(F)cc1 | 
 | inactive | Active | Cc1c(-c2ccccc2)cc(NC(=O)C2CCCCCC2)c(=O)n1Cc1ccc(F)cc1 | 

Structure (SMILES) | inhibition [1] | Activity [2] | Activity [3] | further results
Cc1c(Br)cn(Cc2ccc(F)cc2)c(=O)c1NC(=O)C1CCCCCC1 |  | Active | Active | Activity [4]: 40%; Activity [5]: inactive; Activity [6]: inactive; Activity [7]: Active; inhibition [8]: inactive; Activity [9]: inactive; Activity [10]: Active; Activity [11]: inactive; Activity [12]: Active; inhibition [13]: inactive; Activity (Mus musculus [14]): Active; Time (Mus musculus [15]): 0.5 min; Time (Mus musculus [16]): 0.75 min; CI (Mus musculus [17]): 0.2012; Activity (Mus musculus [18]): Active; Activity (Mus musculus [19]): inactive
